# Hits are enriched below; roughly 1.8% of the tested compounds scored in any of these assays.
# Rev-erbA mod = Rev-erb alpha (human) modulation; P20393; hit rate 0.79% among 370,000; AID 1259318; Rev-erbα–FITC-DNA binding, fluorescence polarization, 90 min; activity, % at 10 µM;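 active = activity above about 14%, limit read from the data; passing the limit was not always enough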;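 note: 0% = DMSO wells with 35 nM protein and 100% = DMSO wells with 750 nM protein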
# TbMetRS inhib = Trypanosoma brucei MetRS inhibition. purified T. brucei MetRS, ATP depletion, Kinase-Glo luminescence. inhibition, % at 11.9 µM. hit rate 0.4% among 360,000;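 active = inhibition above a per-plate cutoff of the control wells' mean inhibition plus 3 SD, cut at about 5.5% in these data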;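 note: 0% = DMSO wells median and 100% = median of wells with control inhibitor compound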
#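 Test system – parasite MetRS enzyme · Reagent – substrates ATP, L-methionine and bulk Escherichia coli tRNA · Doses – 11.9 µM compound single dose, 0.9% DMSO · Times – 15 min enzyme-compound preincubation, 2 h reaction, 10 min detection, 25 °C · Signal – Kinase-Glo luminescence, ATP depletion format · Controls – DMSO-only wells as low control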
# PG9 binder = PG9 antibody binding by small molecule; TR-FRET gp120-PG9 antibody binding; inhibition, % at 6.7 µM; hit rate 0.43% among 360,000; in the data active = inhibition above about 8.5%
# Rin1 Abl inh = human Rin1-Abl interaction inhibition | inhibition, % at 7.35 µM | P00519+Q13671 | hit rate 0.4% among 360,000 | TR-FRET Rin1/Abl binding, biochemical; in the data active = inhibition above about 5%, passing the limit was not always enough
# NR1D1 mod conf = confirmation of modulators of human Rev-erb alpha DNA binding. hit rate 61% among 3,000. AID 1259319. Rev-erb alpha FITC-DNA binding, fluorescence polarization, 90 min. activation, % at 25 µM. shares compounds with Rev-erbA mod;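 active = activation at or above a set limit, or at least 3 SD above the negative control mean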;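 note: 0% = 35 nM protein with DMSO and 100% = 750 nM protein high control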
# RORg counter = affects RORgamma DNA binding in a Rev-erb alpha counter-screen; shares compounds with Rev-erbA mod; purified RORgamma protein-FITC-DNA binding, fluorescence polarization; IC50, µM; hit rate 8% among 910;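 active = Compounds whose fitted half-maximal concentration for disrupting protein-DNA binding is below 10 micromolar; the record names Rev-erb in its text, so the target is in doubt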
# Numbers without * were called inactive; nt = no result shown.
SMILES,Rev-erbA mod,TbMetRS inhib,PG9 binder,Rin1 Abl inh,NR1D1 mod conf,others
CCC(=O)c1ccccc1OCC(=O)Nc1c(C)cccc1C,3,0,1,0,nt,
CN1C(=O)c2cc(NC(=O)c3ccccc3)ccc2OC[C@H]2O[C@@H](CC(=O)NCC3CC3)CC[C@@H]21,34*,nt,nt,nt,22*,
Cc1cc2nc(-c3cccc(Cl)c3)c(CC(C)(C)C)n2c(C)c1Br,15*,0,1,3,9,
COC(=O)C1CN(C2CCCC2)CCS(=O)(=O)N1Cc1ccc(C)cc1 (configuration not stated),3,nt,nt,nt,nt,
COc1ccc(CN(Cc2cc3cc(OC)c(OC)cc3[nH]c2=O)C(=O)NC2CCCCC2)cc1,50*,0,-1,-2,78*,RORg counter=>40
CCCCCCCCNS(=O)(=O)CC1NCc2cc(OC)ccc21 (configuration not stated),6,nt,nt,nt,nt,
COC(=O)C1CN(CC(C)C)CCS(=O)(=O)N1Cc1ccc(C(F)(F)F)cc1 (configuration not stated),1,nt,nt,nt,nt,
Cc1c(C(=O)OCC(=O)Nc2ccc(S(N)(=O)=O)cc2)oc2c1ccc1ccccc12,16*,-1,5,-3,18,
CCOC(=O)C1CCN(C(c2cc3c(C)ccc(C)c3[nH]c2=O)c2nnnn2C2CCCCC2)CC1 (configuration not stated),3,0,0,-4,nt,
Cc1cc(Cl)cc(C)c1OCCn1ccnc1,-1,2,-2,1,nt,
O=C(O)c1ccc(NC2=C/C(=N/S(=O)(=O)c3cccs3)c3ccccc3C2=O)cc1,-19,1,-16,-1,nt,
COc1ccccc1-c1cc(-c2ccccc2)nc(SC(C(N)=O)c2ccccc2)c1C#N (configuration not stated),39*,-1,8,-13,20*,
CN1C(=O)C(=O)/C(=C(/O)c2ccc(Br)cc2)C1c1ccccc1F (configuration not stated),-1,-1,0,2,nt,
COc1ccc(NC(=O)C2CCCN(C(=O)c3ccc(Cl)cc3)C2)cc1Cl (configuration not stated),-6,0,0,-2,nt,
C[C@H](CO)N1C[C@H](C)[C@@H](CN(C)S(=O)(=O)c2ccc3ccccc3c2)OCc2cnnn2CCCC1=O,10,0,1,0,nt,
O=C(Nc1cccc(F)c1)c1ccc2c(c1)OCO2,1,-1,-1,-1,nt,
N#Cc1ccccc1Sc1ccccc1C(=O)OCC(=O)NC12CC3CC(CC(C3)C1)C2,7,-1,1,-1,nt,
CCN1C(=O)/C(=C/c2ccc(N3CCCC3)cc2)NC1=S,56*,1,-9,-6,49*,RORg counter=>40
COC(=O)C(C(=O)OC)[C@H]1C=C[C@@H](C(=O)NS(=O)(=O)c2ccc(C)cc2)N(C(C)=O)C1,-1,nt,nt,nt,nt,
COc1ccccc1NC(=O)c1oc2ccccc2c1NC(=O)c1cc(OC)c(OC)c(OC)c1,100*,0,0,1,69*,RORg counter=>40
CC(=O)c1cc(C#N)c(NCc2cc(-c3ccccc3)no2)nc1C,26*,0,-1,1,18*,
CCCCN(C)C1=CC2=CC(=C(C#N)C#N)CCC2CC1 (configuration not stated),69*,2,-10,-63,34*,RORg counter=>40
CCOC(=O)c1nnn(-c2nc(OC)nc(N3CCCC3)n2)c1-c1ccccc1,4,0,0,-1,nt,
CC(=O)Nc1cccc(Nc2nc(-c3ccccc3)nc3ccccc23)c1,-1,0,0,1,nt,
CCc1cc2c(C)ccc(C)c2nc1SCC(=O)Nc1c[nH]c(=O)[nH]c1=O,53*,-1,6,-5,44*,RORg counter=>40
SMILES,Rev-erbA mod,TbMetRS inhib,PG9 binder,Rin1 Abl inh,NR1D1 mod conf,others
O=C1COc2ccc(C(=O)COC(=O)Cc3ccc(Cl)cc3)cc2N1,3,0,-1,-1,nt,
Cc1c(Cl)ccc2c(C(N)=O)cc(-c3ccccn3)nc12,41*,-1,2,-1,35*,RORg counter=>40
O=C(CN(C(=O)c1csnn1)c1ccc(F)c(Cl)c1)NC1CCCC1,0,0,-1,-1,nt,
COC(=O)[C@H]1[C@@H](C)N(Cc2ccccc2)C(=O)N[C@H]1c1ccccc1,-5,0,-1,2,nt,
CCN1CCN(c2ccc(S(=O)(=O)N3CCOCC3)cc2NC(=O)C(C)Oc2ccc(F)cc2)CC1 (configuration not stated),3,0,0,1,nt,
CC(=O)c1cccc(NC(=O)CCn2c(=S)oc3ccccc32)c1,29*,-2,-1,3,12,
CCN(CC)CCCC(C)n1c(C)cc(C(=O)NS(=O)(=O)c2ccc(C)cc2)c1C (configuration not stated),4,0,0,0,nt,
O=C(Nc1ccnn1C1CCN(Cc2ccn[nH]2)CC1)c1ccccc1,16*,0,-1,-2,-5,
COc1ccc(-c2nnc3ccc(SCC(=O)Nc4nc5ccccc5s4)nn23)cc1OC,46*,0,-1,-4,15,
Nc1[nH]c(C(=O)c2ccc(Cl)cc2)c(-c2ccc(Br)cc2)c1C(=O)NCc1ccc(Cl)cc1Cl,1,nt,-1,nt,nt,
CSc1ncccc1C(=O)OCC(=O)c1ccc2c(c1)NC(=O)CO2,40*,0,1,1,18,
Cc1ccc2nc(SCC(=O)Nc3ccccc3N3CCOCC3)c(C#N)cc2c1,28*,-1,1,-2,18*,
CCOC(=O)c1ccc(NC(=O)C2CC(O)CN2S(=O)(=O)c2ccc(C)cc2)cc1 (configuration not stated),21*,0,1,3,1,
O=c1ccc2cc(S(=O)(=O)N3CCN(c4ccccc4F)CC3)ccc2[nH]1,-2,0,0,1,nt,
O=C1Cc2cc(S(=O)(=O)N3CCN(c4ccc(C(=O)O)cc4)CC3)ccc2N1,-5,0,1,-2,nt,
CCCN(CCC)Cc1c(C(=O)N/N=C/c2ccc(C)o2)nnn1-c1nonc1N,31*,0,2,-2,8,
Cn1c(=O)c(NCCc2ccccc2)c2c3c(cccc31)C(=O)c1ccccc1-2,97*,0,4,-16,69*,RORg counter=>40
Cc1ccc(-c2csc3nc(CN(C)Cc4ccccc4)[nH]c(=O)c23)cc1,7,0,-1,-2,nt,
CCn1c(=O)c(CCC(=O)NCC2CCCO2)c(C)c2c(C)nn(-c3ccc(C)cc3)c21 (configuration not stated),20*,-1,4,4,2,
CCC(CC)COC(=O)C1=C(C)NC(=O)NC1c1ccccc1Br (configuration not stated),17*,0,-1,-1,15,
COc1cc2c(cc1OC)-c1cc3ccc4c(c3c[n+]1CC2)OCO4,27*,0,-11,-35,45*,RORg counter=>40
N#Cc1c(-c2ccccc2)cc(C2CC2)nc1SCC(=O)c1cccs1,19*,-1,0,-2,30*,
Cc1ccsc1C(=O)NNC(=O)c1cccc(S(=O)(=O)N2CCCC2)c1,18*,0,2,-1,-5,
Cc1cc(NC(=O)COC(=O)C2CC(=O)N(c3ccc(Cl)cc3)C2)no1 (configuration not stated),22*,0,0,-1,-8,
Cc1c(Cl)cc(C(C)C)c(O)c1CN1CCOCC1,42*,0,1,3,43*,RORg counter=>40
